Source: PubChem
In the library only some 3.3% were active in any assay of this set; here they are far more common.
CendR NRP1 mod = alters CendR peptide binding to human NRP-1. O14786. hit rate 0.85% among 360,000. FAM-RPARPAR peptide binding to NRP-1, fluorescence polarization. inhibition, % at 25 µM;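 active = inhibition or corrected inhibition above about 18%, plus a signal ratio from 0.5 to 1.5, limit read from the data, passing the limit was not always enough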
ATG4B inhibitor = blocks human ATG4B protease cleavage of LC3 substrate; inhibition, % at 8.33 µM; hit rate 0.51% among 340,000; ATG4B cleavage of LC3-PLA2, NBD-HPC fluorescence, 1 h; Q9Y4P1; in the data active = inhibition above about 40%
Target sequence (Q9Y4P1 whole entry, looked up): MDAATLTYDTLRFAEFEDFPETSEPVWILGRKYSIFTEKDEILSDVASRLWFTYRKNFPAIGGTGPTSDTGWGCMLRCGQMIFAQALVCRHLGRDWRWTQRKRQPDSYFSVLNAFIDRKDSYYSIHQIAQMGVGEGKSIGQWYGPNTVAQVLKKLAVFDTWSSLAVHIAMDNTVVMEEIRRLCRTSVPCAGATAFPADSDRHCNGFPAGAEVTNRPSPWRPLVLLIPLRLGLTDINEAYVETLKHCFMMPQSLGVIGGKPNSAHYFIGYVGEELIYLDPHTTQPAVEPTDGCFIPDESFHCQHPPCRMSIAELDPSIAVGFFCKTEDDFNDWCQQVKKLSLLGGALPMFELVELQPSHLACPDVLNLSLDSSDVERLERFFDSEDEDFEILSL
ABCB6 inh 2 = human ABCB6 transporter inhibition; hit rate 0.19% among 360,000; AID 602162; fluorescence ratio to DMSO, % at 10 µM; K562-ABCB6 porphyrin accumulation, flow cytometry, 1 h; hits give low values; Q9NP58;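 active = fluorescence ratio to DMSO below 75%, the collection mean minus 3 SD; inconclusive = too few cells collected in the well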;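 also: signal is porphyrin accumulated inside mitochondria; 100% equals median channel fluorescence of DMSO control wells; lower ratio means ABCB6 inhibition with less porphyrin fluorescence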
Myeloid diff 2 = myeloid differentiation induction; AID 624256; ER-HoxA9 myeloid progenitors, lysozyme-GFP differentiation, flow cytometry; hit rate 1% among 360,000; calls only at 10 µM;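 active = normalized GFP-positive differentiation at or above the plate's own cutoff, the solvent-only control mean plus 3 SD; inconclusive = no clear call, values can overlap the other calls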;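 also: cells exposed to compound for four days before flow analysis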
Arrestin-AP2 inh = human beta-arrestin and AP2 interaction inhibition; FITC-arrestin peptide / GST-AP2 beads, flow cytometry; AP2 beta2 appendage carries R879A mutation; inhibition, % at 10 µM; hit rate 0.31% among 340,000;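 active = inhibition above a set limit, near 3 SD of compounds lacking own fluorescence, cut at about 54% in these data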;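 also: plate controls were DMSO wells for no effect and 5 µM unlabelled arrestin peptide for full effect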
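test system = AP2 appendage R879A on GSH beads | buffer or medium = PBS plus Tween 20 (0.05%) and BSA (0.1%) | incubation = 12 min plus 1 h, RT | detection = bead flow cytometry, FITC channel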
Exocytosis inh = lytic granule exocytosis inhibition. AID 651702. inhibition, % at 10 µM. TALL-104 LAMP-1 surface exposure, flow cytometry; cells stimulated with thapsigargin and PMA. hit rate 0.66% among 360,000;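 active = inhibition above about 55%, limit read from the data; inconclusive = no clear call, values can overlap the other calls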
Arr-AP2 CP1 = blocks beta-arrestin peptide binding to human AP2; shares compounds with Arrestin-AP2 inh; GST-AP2 beads, FITC arrestin peptide binding, flow cytometry; GST-fused beta2-adaptin appendage, R879A mutant; inhibition, % at 10 µM; hit rate 2% among 1,300;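 active = inhibition above a set limit, roughly 3 SD of non-fluorescent compound noise, cut at about 38% in these data; inactive = inhibition at or below that limit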;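 also: loss of bead fluorescence from 50 nM FITC arrestin peptide bound to appendage; 0% = negative control wells and 100% = excess unlabelled arrestin peptide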
GST GSH counter = disrupts GST binding to glutathione beads, arrestin-AP2 artifact; GST-fluorescein binding to GSH beads, fluorescence, counter-screen; AID 588338; hit rate 2% among 1,300; shares compounds with Arrestin-AP2 inh; inhibition, % at 10 µM;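 active = inhibition above 50%, about 3 SD of the inhibition seen with non-fluorescent compounds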;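 also: fluorescein maleimide labelled GST captured on 4 micron glutathione beads; higher means more loss of bead fluorescence from quenching or blocked binding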
The depositor's hits bear a star; i = inactive; u = inconclusive; x = no result shown.

SMILES	CendR NRP1 mod	ATG4B inhibitor	ABCB6 inh 2	Myeloid diff 2	Arrestin-AP2 inh	Exocytosis inh	Arr-AP2 CP1	GST GSH counter
Cc1cccc(OCCNC(=O)CCNS(=O)(=O)c2ccc3ccccc3c2)c1	-10	-3	102	i	13	-4	x	x
CN(C)CCNC(=O)/C(=C/c1ccc(-c2ccc(Cl)cc2)o1)NC(=O)c1ccccc1	1	0	100	i	-16	4	x	x
O=[N+]([O-])c1ccc2nc(C(O)C(O)c3nc4ccc([N+](=O)[O-])cc4[nH]3)[nH]c2c1 (centres undefined)	12	3	96	i	28	8	x	x
COC(=O)c1ccc(CSc2nnc(NC(=O)C3CC(=O)N(c4ccc5c(c4)OCCO5)C3)s2)cc1 (centres undefined)	-13	-6	87	i	-3	1	x	x
CN(c1ccccc1)c1nc(N)c(C#N)c(CC#N)c1C#N	18	4	98	i	62*	-1	-11	-3
O=C(c1ccc2ncsc2c1)N1CCN(c2ccc(O)cc2)CC1	-2	-2	102	i	65*	-1	-9	-12
CCc1ccc(N2C(=O)C3C4CCC(C4=C(C)C)C3C2=O)cc1 (centres undefined)	4	9	98	i	-3	4	x	x
COc1ccc(O)c(C(=O)c2cnn(C(=O)c3ccc(C)cc3)c2)c1	-8	0	103	i	4	10	x	x
COCCNC(=O)c1oc2ccc3c(c2c1C)C(O)CC(C)(C)O3 (centres undefined)	10	1	99	i	18	-9	x	x
Cc1ccc(NC(=O)COC(=O)C2CSC3(C)CCC(=O)N23)cc1S(=O)(=O)N1CCOCC1 (centres undefined)	-6	-6	104	i	64*	-2	-6	-3
O=C(NC1CC1)c1cccc2c1C(=O)c1ccc(N3CCC(Cc4ccccc4)CC3)cc1S2(=O)=O	-140	-5	136	i	3	-3	x	x
Cn1c(SCC(=O)NC2CCCC2)nnc1-c1ccccn1	2	1	94	i	60*	u	-14	-9
O=C(Nc1ccc2c(c1)OCCO2)c1coc2ccccc2c1=O	-56	-16	100	i	89*	14	4	-4
Cc1nc(NCCN2CCOCC2)c2oc3ccccc3c2n1	8	-13	102	i	55*	-3	15	-6
CCc1ccc(CN(C)C(=O)CCc2nnc(CCc3ccccc3OC)o2)nc1	-22	5	98	i	-2	-4	x	x
O=C1CSC(c2ccccc2Cl)N1 (centres undefined)	0	-5	105	i	19	1	x	x
CCC(=O)NC1=C(Cl)C(=O)C(NC(=O)CC)=C(Cl)C1=O	-3	1	106	i	66*	0	61*	6
CCOC(=O)Cc1csc(NC(=O)CSc2cc(Cl)ccc2Cl)n1	9	3	98	i	7	-5	x	x
COc1ccccc1Nc1nnc(Cc2ccccc2)c(=O)[nH]1	14	-4	107	i	-12	-2	x	x
Cc1ccccc1COc1cccn2c(N(C)C(=O)CCC3CCCC3)c(C)nc12	13	x	97	i	x	-6	x	x
COc1ccc(NC(=S)N2CCCC(c3nc4ccc(C)cc4[nH]3)C2)cc1 (centres undefined)	10	-5	99	i	57*	0	-10	-3
CN(C(=O)CN1CCCCCC1)c1c(N)n(Cc2ccccc2)c(=O)[nH]c1=O	-17	3	98	i	9	7	x	x
CC/C(=N\NC(=S)NC(C)C)c1ccc(OC)c(OC)c1	7	10	108	i	56*	-2	2	-3
CC(CC(=O)N(CCC1=CCCCC1)c1c(N)n(Cc2ccccc2)c(=O)[nH]c1=O)c1ccccc1 (centres undefined)	-7	2	93	i	68*	-2	0	-3
O=C1CN(C(=O)COC(=O)c2ccc(Br)o2)c2ccccc2N1	11	-6	84	i	-3	0	x	x
SMILES	CendR NRP1 mod	ATG4B inhibitor	ABCB6 inh 2	Myeloid diff 2	Arrestin-AP2 inh	Exocytosis inh	Arr-AP2 CP1	GST GSH counter
COc1cc(/C=C(\C#N)c2nc3ccccc3[nH]2)ccc1OC(=O)c1ccco1	-38	4	96	i	97*	2	13	-5
COc1ccc(CCNCC(O)Cn2c3ccccc3c3ccccc32)cc1OC (centres undefined)	12	-11	128	i	58*	18	1	4
Cc1ccccc1N1C(=O)CSC1=C(C#N)C#N	-27	2	97	i	20	1	x	x
Fc1ccccc1N1CCN(C2CCCN(Cc3cccc(C(F)(F)F)c3)C2)CC1 (centres undefined)	-8	7	96	i	7	1	x	x
Clc1ccc(-n2cc(-c3ccc(Br)cc3)[n+]3c2CCCCC3)cc1	4	-3	96	i	26	23	x	x
CN(CCOc1ccccc1)C(=O)c1cc([N+](=O)[O-])cc([N+](=O)[O-])c1	6	13	100	i	60*	3	18	3
COCC(=O)N(Cc1cc2ccc(C)c(C)c2n2nnnc12)C1CCCC1	8	0	100	i	46	-1	x	x
CN(C(=O)COC(=O)c1cc(-c2ccc(Cl)s2)nc2ccccc12)C1CCS(=O)(=O)C1 (centres undefined)	1	2	91	i	64*	-4	13	-2
CCCn1c(=O)c2[nH]cnc2n(-c2ccc(Cl)cc2)c1=O	5	-4	96	i	58*	1	11	-9
Cc1cccc(C)c1Nc1nnc(SCC(=O)c2ccc3c(c2)NC(=O)CO3)s1	15	-12	101	i	10	-5	x	x
COc1ccc(CNC(=O)[C@H](C)NC(=O)C2CC(=O)N(c3ccc4c(c3)OCO4)C2)cc1 (some centres undefined)	1	-3	99	u	55*	-17	1	1
CCCn1c(SCC(=O)N2CCCCC2)nnc1C(C)C	-4	-2	99	i	56*	-1	-5	-1
Cc1cc(C)nc(NC(=NCCc2c[nH]c3ccccc23)NC(=O)c2ccco2)n1	1	-22	97	i	83*	95*	-17	1
Cc1ccc(C2CC(c3cccs3)=NN2C(=O)CSc2nc3ccccc3o2)cc1 (centres undefined)	8	15	96	i	62*	0	-1	-7
